test system: HeLa; assay: Tested for effect of compound on G2/M cell cycle phase and apoptosis in HeLa cells at a dose of 10E-7 for 24 hr; assay type: functional, Homo sapiens; conditions: not given
Procedure, shortened: (§1)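 HeLa cells grown in DMEM with 10% heat-inactivated FCS, 2 mM L-glutamine, penicillin and gentamicin at 37 °C, 5% CO2. Exposed to compound at 10^-6 to 10^-8 M for 24, 48 or 72 h, untreated controls run in parallel. (3-5) × 10^5 cells fixed overnight in 70% ethanol at 4 °C, then RNase A plus propidium iodide. Phase fractions measured by flow cytometry, with sub-G1 (hypodiploid) cells counted as apoptotic. Three independent experiments.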

Structure (SMILES) | Activity [%]
CCn1nccc1/N=C/C1=Cc2cc3c(cc2C(c2cc(OC)c(OC)c(OC)c2)[C@@H]1C(=O)OC)OCO3 (stereo partly specified) | 24.3

test system: HeLa; assay: Tested for effect of compound on Sub-G1 cell cycle phase and apoptosis in HeLa cells at a dose of 10E-6 for 48 hr; assay type: functional, Homo sapiens; conditions: not given; procedure, shortened: as §1

Structure (SMILES) | Activity [%]
CCn1nccc1/N=C/C1=Cc2cc3c(cc2C(c2cc(OC)c(OC)c(OC)c2)[C@@H]1C(=O)OC)OCO3 (stereo partly specified) | 23.8

test system: A549; assay: In vitro cytotoxicity against A-549 (human lung carcinoma) cell line.; assay type: functional, cell-based; conditions: Homo sapiens, A549

Structure (SMILES) | IC50 [nM]
CCn1nccc1/N=C/C1=Cc2cc3c(cc2C(c2cc(OC)c(OC)c(OC)c2)[C@@H]1C(=O)OC)OCO3 (stereo partly specified) | 960

test system: HeLa; assay: Tested for effect of compound on Sub-G1 cell cycle phase and apoptosis in HeLa cells at a dose of 10E-8 for 48 hr; assay type: functional, Homo sapiens; conditions: not given; procedure, shortened: as §1

Structure (SMILES) | Activity [%]
CCn1nccc1/N=C/C1=Cc2cc3c(cc2C(c2cc(OC)c(OC)c(OC)c2)[C@@H]1C(=O)OC)OCO3 (stereo partly specified) | 1.7

test system: HeLa; assay: Tested for effect of compound on S cell cycle phase and apoptosis in HeLa cells at a dose of 10E-8 for 72 hr; assay type: functional, Homo sapiens; conditions: not given; procedure, shortened: as §1

Structure (SMILES) | Activity [%]
CCn1nccc1/N=C/C1=Cc2cc3c(cc2C(c2cc(OC)c(OC)c(OC)c2)[C@@H]1C(=O)OC)OCO3 (stereo partly specified) | 12.2

test system: HeLa; assay: Tested for effect of compound on Sub-G1 cell cycle phase and apoptosis in HeLa cells at a dose of 10E-8 for 72 hr; assay type: functional, Homo sapiens; conditions: not given; procedure, shortened: as §1

Structure (SMILES) | Activity [%]
CCn1nccc1/N=C/C1=Cc2cc3c(cc2C(c2cc(OC)c(OC)c(OC)c2)[C@@H]1C(=O)OC)OCO3 (stereo partly specified) | 2.3

test system: HeLa; assay: Tested for effect of compound on G2/M cell cycle phase and apoptosis in HeLa cells at a dose of 10E-6 for 48 hr; assay type: functional, Homo sapiens; conditions: not given
Procedure, shortened: (§2)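 HeLa cells were grown in DMEM with 10% heat-inactivated FCS and 2 mM L-glutamine at 37 °C in 5% CO2. They were exposed to 10^-6 to 10^-8 M for 24, 48 or 72 h. Then (3-5)×10^5 cells were fixed overnight in 70% ethanol at 4 °C, PBS-washed, and given 1 mg/mL RNase A plus 20 µg/mL propidium iodide for 1 h at room temperature. DNA content was read by flow cytometry. Sub-G1 (hypodiploid) % counted as apoptotic. Untreated controls were run in parallel. Representative of three independent experiments.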

Structure (SMILES) | Activity [%]
CCn1nccc1/N=C/C1=Cc2cc3c(cc2C(c2cc(OC)c(OC)c(OC)c2)[C@@H]1C(=O)OC)OCO3 (stereo partly specified) | 49.4

test system: HeLa; assay: Tested for effect of compound on Sub-G1 cell cycle phase and apoptosis in HeLa cells at a dose of 10E-7 for 72 hr; assay type: functional, Homo sapiens; conditions: not given; procedure, shortened: as §1

Structure (SMILES) | Activity [%]
CCn1nccc1/N=C/C1=Cc2cc3c(cc2C(c2cc(OC)c(OC)c(OC)c2)[C@@H]1C(=O)OC)OCO3 (stereo partly specified) | 5.6

test system: HeLa; assay: Tested for effect of compound on G2/M cell cycle phase and apoptosis in HeLa cells at a dose of 10E-7 for 48 hr; assay type: functional, Homo sapiens; conditions: not given; procedure, shortened: as §1

Structure (SMILES) | Activity [%]
CCn1nccc1/N=C/C1=Cc2cc3c(cc2C(c2cc(OC)c(OC)c(OC)c2)[C@@H]1C(=O)OC)OCO3 (stereo partly specified) | 35.6

test system: HeLa; assay: Tested for effect of compound on S cell cycle phase and apoptosis in HeLa cells at a dose of 10E-6 for 72 hr; assay type: functional, Homo sapiens; conditions: not given; procedure, shortened: as §1

Structure (SMILES) | Activity [%]
CCn1nccc1/N=C/C1=Cc2cc3c(cc2C(c2cc(OC)c(OC)c(OC)c2)[C@@H]1C(=O)OC)OCO3 (stereo partly specified) | 8.1

test system: HeLa; assay: Tested for effect of compound on G0/G1 cell cycle phase and apoptosis in HeLa cells at a dose of 10E-7 for 24 hr; assay type: functional, Homo sapiens; conditions: not given; procedure, shortened: as §2

Structure (SMILES) | Activity [%]
CCn1nccc1/N=C/C1=Cc2cc3c(cc2C(c2cc(OC)c(OC)c(OC)c2)[C@@H]1C(=O)OC)OCO3 (stereo partly specified) | 55.6

test system: HeLa; assay: Tested for effect of compound on G0/G1 cell cycle phase and apoptosis in HeLa cells at a dose of 10E-6 for 48 hr; assay type: functional, Homo sapiens; conditions: not given; procedure, shortened: as §2

Structure (SMILES) | Activity [%]
CCn1nccc1/N=C/C1=Cc2cc3c(cc2C(c2cc(OC)c(OC)c(OC)c2)[C@@H]1C(=O)OC)OCO3 (stereo partly specified) | 16

test system: HeLa; assay: Tested for effect of compound on G0/G1 cell cycle phase and apoptosis in HeLa cells at a dose of 10E-8 for 72 hr; assay type: functional, Homo sapiens; conditions: not given; procedure, shortened: as §2

Structure (SMILES) | Activity [%]
CCn1nccc1/N=C/C1=Cc2cc3c(cc2C(c2cc(OC)c(OC)c(OC)c2)[C@@H]1C(=O)OC)OCO3 (stereo partly specified) | 60.1

test system: HeLa; assay: Tested for effect of compound on S cell cycle phase and apoptosis in HeLa cells at a dose of 10E-8 for 24 hr; assay type: functional, Homo sapiens; conditions: not given; procedure, shortened: as §1

Structure (SMILES) | Activity [%]
CCn1nccc1/N=C/C1=Cc2cc3c(cc2C(c2cc(OC)c(OC)c(OC)c2)[C@@H]1C(=O)OC)OCO3 (stereo partly specified) | 18.2

test system: P388; assay: Tested in vitro for antineoplastic activity against P-388 (lymphoid neoplasm from DBA/2 mouse) tumor cell line; assay type: functional, cell-based; conditions: not given
Procedure, shortened: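 P-388 cells seeded at 1 × 10^4 cells/well in MEM–10% FCS containing graded compound concentrations. Incubated 4 days at 37 °C, 10% CO2, 98% humidity. Inhibition scored by inverted microscopy against untreated controls, which were kept in exponential growth. Mean of duplicate wells.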

Structure (SMILES) | IC50 [nM]
CCn1nccc1/N=C/C1=Cc2cc3c(cc2C(c2cc(OC)c(OC)c(OC)c2)[C@@H]1C(=O)OC)OCO3 (stereo partly specified) | 960

test system: HeLa; assay: Tested for effect of compound on G2/M cell cycle phase and apoptosis in HeLa cells at a dose of 10E-7 for 72 hr; assay type: functional, Homo sapiens; conditions: not given; procedure, shortened: as §1

Structure (SMILES) | Activity [%]
CCn1nccc1/N=C/C1=Cc2cc3c(cc2C(c2cc(OC)c(OC)c(OC)c2)[C@@H]1C(=O)OC)OCO3 (stereo partly specified) | 44.4

test system: not listed separately; assay: Selectivity index is the ratio of IC50 of P-388 cell line to that of HT-29; assay type: functional; conditions: not given

Structure (SMILES) | Selectivity index
CCn1nccc1/N=C/C1=Cc2cc3c(cc2C(c2cc(OC)c(OC)c(OC)c2)[C@@H]1C(=O)OC)OCO3 (stereo partly specified) | 20

test system: HeLa; assay: Tested for effect of compound on G2/M cell cycle phase and apoptosis in HeLa cells at a dose of 10E-8 for 72 hr; assay type: functional, Homo sapiens; conditions: not given; procedure, shortened: as §1

Structure (SMILES) | Activity [%]
CCn1nccc1/N=C/C1=Cc2cc3c(cc2C(c2cc(OC)c(OC)c(OC)c2)[C@@H]1C(=O)OC)OCO3 (stereo partly specified) | 25.4

test system: HeLa; assay: Tested for effect of compound on G0/G1 cell cycle phase and apoptosis in HeLa cells at a dose of 10E-6 for 24 hr; assay type: functional, Homo sapiens; conditions: not given; procedure, shortened: as §2

Structure (SMILES) | Activity [%]
CCn1nccc1/N=C/C1=Cc2cc3c(cc2C(c2cc(OC)c(OC)c(OC)c2)[C@@H]1C(=O)OC)OCO3 (stereo partly specified) | 6.8

test system: HeLa; assay: Tested for effect of compound on Sub-G1 cell cycle phase and apoptosis in HeLa cells at a dose of 10E-6 for 72 hr; assay type: functional, Homo sapiens; conditions: not given; procedure, shortened: as §1

Structure (SMILES) | Activity [%]
CCn1nccc1/N=C/C1=Cc2cc3c(cc2C(c2cc(OC)c(OC)c(OC)c2)[C@@H]1C(=O)OC)OCO3 (stereo partly specified) | 39.6

test system: HeLa; assay: Tested for effect of compound on S cell cycle phase and apoptosis in HeLa cells at a dose of 10E-7 for 72 hr; assay type: functional, Homo sapiens; conditions: not given; procedure, shortened: as §1

Structure (SMILES) | Activity [%]
CCn1nccc1/N=C/C1=Cc2cc3c(cc2C(c2cc(OC)c(OC)c(OC)c2)[C@@H]1C(=O)OC)OCO3 (stereo partly specified) | 12.3
